Laboratory results published in ChEMBL document CHEMBL1153354, “Amide-containing diketoacids as HIV-1 integrase inhibitors: synthesis, structure-activity relationship analysis, and biological activity” (Bioorg Med Chem, 2009).

Assays:
[1] = target: T1, Human immunodeficiency virus type 1 integrase (Human immunodeficiency virus 1, UniProt Q7ZJM1); test: Inhibition of HIV1 integrase 3' processing activity
Method in brief: (§1)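 Wild-type IN (200 nM final) preincubated with inhibitor 30 min at 30 °C in buffer of 50 mM NaCl, 1 mM HEPES pH 7.5, 50 μM EDTA, 50 μM DTT, 10% glycerol, 7.5 mM MnCl2, 0.1 mg/mL BSA, 10 mM 2-mercaptoethanol, 10% DMSO, 25 mM MOPS pH 7.2. Then 20 nM 5'-32P-labeled linear oligonucleotide substrate added, 1 h further. Quenched with formamide/EDTA loading dye.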

[2] = target: T1, Human immunodeficiency virus type 1 integrase; test: Inhibition of HIV1 integrase strand transfer activity; method in brief: as §1

T1 sequence (Q7ZJM1 whole entry): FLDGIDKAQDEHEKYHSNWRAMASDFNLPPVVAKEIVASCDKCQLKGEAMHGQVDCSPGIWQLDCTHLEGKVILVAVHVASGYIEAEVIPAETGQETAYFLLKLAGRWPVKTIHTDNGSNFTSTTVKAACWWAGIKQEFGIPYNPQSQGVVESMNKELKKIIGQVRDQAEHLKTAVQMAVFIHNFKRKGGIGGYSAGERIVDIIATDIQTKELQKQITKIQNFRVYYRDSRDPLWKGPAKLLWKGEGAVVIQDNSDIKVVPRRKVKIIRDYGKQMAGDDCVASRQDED

| Structure (SMILES) | IC50 [1] [µM] | IC50 [2] [µM] |
| --- | --- | --- |
| O=C(O)/C(O)=C/C(=O)c1cccc(NC(=O)c2cccc(Cl)c2)c1 | 57 | 15 |
| COc1ccccc1C(=O)Nc1cccc(C(=O)/C=C(\O)C(=O)O)c1 | 73 | 13 |
| COc1cccc(C(=O)Nc2cccc(C(=O)/C=C(\O)C(=O)O)c2)c1 | 69 | 12 |
| O=C(O)/C(O)=C/C(=O)c1cccc(NC(=O)c2ccc(O)cc2)c1 | 81 | 13 |
| O=C(Cc1ccccc1)Nc1cccc(C(=O)/C=C(\O)C(=O)O)c1 | 56 | 7 |
| COc1ccc(C(=O)Nc2cccc(C(=O)/C=C(\O)C(=O)O)c2)cc1 | 95 | 19 |
| O=C(O)/C(O)=C/C(=O)c1cccc(NC(=O)c2ccccc2Cl)c1 | 92 | 18 |
| O=C(O)/C(O)=C/C(=O)c1cccc(NC(=O)c2ccccc2)c1 | > 100 | 31 |
| O=C(O)/C(O)=C/C(=O)c1cccc(NC(=O)c2ccco2)c1 | > 100 | 33 |

Compounds with a lower IC50 [1], results first:

| IC50 [1] [µM] | IC50 [2] [µM] | Structure (SMILES) |
| --- | --- | --- |
| 48 | 10 | Cc1cccc(C(=O)Nc2cccc(C(=O)/C=C(\O)C(=O)O)c2)c1O |
| 42 | 11 | COc1cc(/C=C/C(=O)Nc2cccc(C(=O)/C=C(\O)C(=O)O)c2)ccc1O |
| 41 | 11 | O=C(O)/C(O)=C/C(=O)c1cccc(NC(=O)c2ccccc2O)c1 |
| 30 | 11 | COc1ccc(/C=C/C(=O)Nc2cccc(C(=O)/C=C(\O)C(=O)O)c2)cc1 |
| 26 | 7 | O=C(/C=C/c1ccc(O)cc1)Nc1cccc(C(=O)/C=C(\O)C(=O)O)c1 |
| 22 | 7 | O=C(/C=C/c1ccc(F)cc1)Nc1cccc(C(=O)/C=C(\O)C(=O)O)c1 |
| 18 | 4 | O=C(/C=C/c1ccc(Cl)cc1)Nc1cccc(C(=O)/C=C(\O)C(=O)O)c1 |
| 8 | 2 | O=C(O)/C(O)=C/C(=O)c1cccc(NC(=O)c2cc([N+](=O)[O-])cc([N+](=O)[O-])c2O)c1 |
